The test has as its target Potassium voltage-gated channel subfamily KQT member 1 (Homo sapiens) + Potassium voltage-gated channel subfamily E member 1 (Homo sapiens) (UniProt P15382+P51787). The test can be described thus: activity at KCNQ1/E1 potassium channel – Tl flux, KCNQ1/E1-expressing cells, selectivity assay for KCNQ2 activator project, dose response (AID 504418). Conditions: KCNQ1/KCNE1 expressing cells, FluxOR thallium flux; series mostly up to 30 µM. In outline: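 Test system: CHO cell line expressing human KCNQ1/KCNE1 potassium channel; times: FluxOR dye loading 90 min, compound exposure 20 min, room temperature; measured by: FluxOR thallium-flux kinetic fluorescence; controls: vehicle wells with stimulus, blank wells without stimulus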

From PubChem BioAssay AID504418 (Johns Hopkins Ion Channel Center, 2011) come the findings set out here.

The structures appear in SMILES notation. The source made the active and inactive calls.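 How the source made its calls: active means compound raising or lowering KCNQ1 potassium channel current, with its KCNE1 partner, at some dose, giving a dose response curve; inactive means no effect at any dose or no curve.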

Potassium voltage-gated channel subfamily KQT member 1 (Homo sapiens) + Potassium voltage-gated channel subfamily E member 1 (Homo sapiens), sequence (O88943 whole entry, looked up): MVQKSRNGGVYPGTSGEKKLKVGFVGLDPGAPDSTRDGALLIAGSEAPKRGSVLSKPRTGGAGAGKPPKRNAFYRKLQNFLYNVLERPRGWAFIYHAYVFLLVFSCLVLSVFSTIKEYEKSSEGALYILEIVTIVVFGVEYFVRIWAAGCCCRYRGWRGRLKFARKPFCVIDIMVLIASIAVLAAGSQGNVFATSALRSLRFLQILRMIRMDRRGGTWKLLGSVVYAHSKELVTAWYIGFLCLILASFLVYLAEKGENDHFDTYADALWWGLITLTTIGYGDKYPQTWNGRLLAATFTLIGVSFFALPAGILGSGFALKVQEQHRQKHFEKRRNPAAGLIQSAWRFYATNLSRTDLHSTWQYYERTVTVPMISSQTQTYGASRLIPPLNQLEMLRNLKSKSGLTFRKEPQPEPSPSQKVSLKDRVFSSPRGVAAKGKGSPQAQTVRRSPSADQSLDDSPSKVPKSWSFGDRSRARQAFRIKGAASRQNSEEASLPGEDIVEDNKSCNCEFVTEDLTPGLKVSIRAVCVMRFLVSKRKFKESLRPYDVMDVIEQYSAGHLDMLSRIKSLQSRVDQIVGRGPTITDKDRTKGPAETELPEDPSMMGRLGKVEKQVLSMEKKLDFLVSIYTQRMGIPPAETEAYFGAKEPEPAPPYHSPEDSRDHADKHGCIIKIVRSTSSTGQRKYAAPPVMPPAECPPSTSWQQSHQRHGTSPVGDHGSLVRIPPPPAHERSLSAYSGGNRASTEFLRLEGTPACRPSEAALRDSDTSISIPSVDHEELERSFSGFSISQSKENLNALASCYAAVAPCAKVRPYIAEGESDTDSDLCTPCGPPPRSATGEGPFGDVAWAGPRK
Potassium voltage-gated channel subfamily KQT member 1 (Homo sapiens) + Potassium voltage-gated channel subfamily E member 1 (Homo sapiens), sequence (P51787 whole entry, looked up): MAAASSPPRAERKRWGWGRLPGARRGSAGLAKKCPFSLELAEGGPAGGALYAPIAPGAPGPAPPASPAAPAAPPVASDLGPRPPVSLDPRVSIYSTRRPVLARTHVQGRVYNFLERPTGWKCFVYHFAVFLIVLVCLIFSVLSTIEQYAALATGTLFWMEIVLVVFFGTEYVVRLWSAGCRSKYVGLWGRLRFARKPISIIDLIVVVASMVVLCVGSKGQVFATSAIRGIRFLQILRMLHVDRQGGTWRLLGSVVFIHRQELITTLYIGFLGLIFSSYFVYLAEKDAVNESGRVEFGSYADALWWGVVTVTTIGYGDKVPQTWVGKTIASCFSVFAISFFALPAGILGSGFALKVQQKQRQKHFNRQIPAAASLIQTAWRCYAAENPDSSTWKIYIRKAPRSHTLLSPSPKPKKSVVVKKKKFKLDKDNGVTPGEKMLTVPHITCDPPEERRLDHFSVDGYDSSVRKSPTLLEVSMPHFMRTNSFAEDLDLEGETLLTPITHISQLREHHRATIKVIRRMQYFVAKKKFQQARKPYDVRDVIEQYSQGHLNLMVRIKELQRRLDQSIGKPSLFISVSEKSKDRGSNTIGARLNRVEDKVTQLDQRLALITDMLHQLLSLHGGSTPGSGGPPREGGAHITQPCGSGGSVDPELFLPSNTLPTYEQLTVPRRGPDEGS

As to `Cc1ccc(C)c(NC(=O)C2CC3CCC2C3)c1` (stereo not given), the result was inactive.
As for `Cc1cc(C)c(NC(=O)C2CC3CCC2C3)c(C)c1` (stereo not given), the outcome was inactive.
As for `Cc1cccc(C)c1NC(=O)C1CC2CCC1C2` (stereo not given), the result was inactive.
On to `CCCCC(=O)Nc1c(C)cc(C)cc1Cl`, for which the outcome was inactive.
`Cc1cc(C)c(NC(=O)CC(C)(C)C)c(Cl)c1`: the outcome was inactive.
